Experimental data as given in ChEMBL document CHEMBL1132446, “Design, synthesis, and evaluation of Phe-Gly mimetics: heterocyclic building blocks for pseudopeptides” (J Med Chem, 1999).
Numbered stars: 1 amine (or outer) side, 2 acyl side, 3 side chain; on linkers, the order of the positions; unused ones are H or OH. Square brackets hold non-standard residues; d marks the D form. Peptide text beside a SMILES is read from it. X9 = O=C(Cc1nnc([C@H](Cc2ccccc2)N[*:1])[nH]1)[*:2]; X7 = O=C(c1nnc([C@H](Cc2ccccc2)N[*:1])[nH]1)[*:2]; X3 = O=C(c1nnc([C@H](Cc2ccccc2)N[*:1])o1)[*:2]; X4 = O=C(c1noc([C@H](Cc2ccccc2)N[*:1])n1)[*:2]

How the values were obtained:
Substance-P receptor = Substance-P receptor (Rattus norvegicus, UniProt P14600); assay: Affinity for rat Tachykinin receptor 1 determined in displacement screening by using radioligand 3,4-[3H]-(L-Pro e2) SP.
Substance-P receptor, sequence (P14600 whole entry): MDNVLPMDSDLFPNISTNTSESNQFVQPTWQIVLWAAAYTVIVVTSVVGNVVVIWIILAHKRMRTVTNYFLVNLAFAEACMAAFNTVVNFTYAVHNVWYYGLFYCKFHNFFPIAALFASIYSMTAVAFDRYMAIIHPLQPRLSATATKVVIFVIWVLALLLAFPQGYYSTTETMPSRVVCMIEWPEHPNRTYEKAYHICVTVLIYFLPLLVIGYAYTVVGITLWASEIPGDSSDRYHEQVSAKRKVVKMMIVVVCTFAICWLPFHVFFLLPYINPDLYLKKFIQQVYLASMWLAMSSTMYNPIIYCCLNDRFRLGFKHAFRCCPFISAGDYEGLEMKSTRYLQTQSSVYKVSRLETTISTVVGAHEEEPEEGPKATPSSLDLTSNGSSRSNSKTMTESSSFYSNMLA

[1] = Retention time of the compound.
Procedure, shortened: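 Analytical reversed-phase HPLC on a C-18 column (8 × 100 mm), eluting with CH3CN/H2O/0.1% TFA gradients. The gradient differs by compound: 0-60% at 1 mL/min over 30 min, or 5-65%, 20-60% or 0-60% at 0.5 mL/min over 30 min.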

Mu-type opioid receptor [2] = biological target: T1, Mu-type opioid receptor (Rattus norvegicus, UniProt P33535); assay: The compound was tested for binding affinity towards rat Opioid receptor mu 1 by displacing [3H]DAMGO.
T1 sequence (P33535 whole entry): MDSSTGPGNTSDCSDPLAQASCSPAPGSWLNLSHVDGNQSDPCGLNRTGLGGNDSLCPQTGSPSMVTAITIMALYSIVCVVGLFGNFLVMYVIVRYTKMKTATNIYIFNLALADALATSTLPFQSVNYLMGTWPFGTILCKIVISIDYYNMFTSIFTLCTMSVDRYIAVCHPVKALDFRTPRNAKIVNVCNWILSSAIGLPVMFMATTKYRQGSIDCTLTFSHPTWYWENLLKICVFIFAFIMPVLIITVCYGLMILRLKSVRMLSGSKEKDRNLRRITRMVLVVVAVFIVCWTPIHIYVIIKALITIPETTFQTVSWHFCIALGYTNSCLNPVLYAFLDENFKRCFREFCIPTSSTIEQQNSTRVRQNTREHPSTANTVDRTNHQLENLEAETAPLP

Mu-type opioid receptor [3] = biological target: T1, Mu-type opioid receptor; assay: The compound was tested for binding affinity towards [3H]DAMGO, in rat Opioid receptor mu 1
Procedure, shortened: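 Rat whole-brain (minus cerebellum) membranes from sucrose homogenisation, differential centrifugation and hypotonic lysis, in 50 mM Tris-HCl pH 7.4. […] Incubation 30 min at 25 °C, ended by filtration on PEI-soaked GF-C filters. Triplicates, three experiments, IC50 as mean ± SEM.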

Structure (SMILES) | IC50 (Substance-P receptor) [nM] | Retention time [1] [min] | also measured
CSCC[C@H](NC(=O)[C@H](CC(C)C)NC(=O)Cc1noc([C@H](Cc2ccccc2)NC(=O)[C@H](Cc2ccccc2)NC(=O)[C@H](CCC(N)=O)NC(=O)[C@H](CCC(N)=O)NC(=O)[C@@H]2CCCN2C(=O)[C@H](CCCCN)NC(=O)[C@@H]2CCCN2C(=O)[C@@H](N)CCCN=C(N)N)n1)C(N)=O (stereo in doubt; form 1) | > 1000 |  | 
CSCC[C@H](NC(=O)[C@H](CC(C)C)NC(=O)c1nnc([C@H](Cc2ccccc2)NC(=O)[C@H](Cc2ccccc2)NC(=O)[C@H](CCC(N)=O)NC(=O)[C@H](CCC(N)=O)NC(=O)[C@@H]2CCCN2C(=O)[C@H](CCCCN)NC(=O)[C@@H]2CCCN2C(=O)[C@@H](N)CCCNC(=N)N)o1)C(N)=O (H-RPKPQQF[X3]LM-NH2) | > 1000 |  | 
C[C@@H](NC(=O)[C@@H](N)Cc1ccc(O)cc1)C(=O)N[C@@H](Cc1ccccc1)c1nc(CN[C@@H](Cc2ccc(O)cc2)C(=O)N2CCC[C@H]2C(=O)N[C@@H](CO)C(N)=O)no1 |  | 21 | 
C[C@@H](NC(=O)[C@@H](N)Cc1ccc(O)cc1)C(=O)NCC(=O)N(C)[C@@H](Cc1ccccc1)C(=O)NCCO [DAMGO] | > 1000 |  | 
C[C@@H](NC(=O)[C@@H](N)Cc1ccc(O)cc1)C(=O)N[C@@H](Cc1ccccc1)c1nc(N[C@@H](Cc2ccc(O)cc2)C(=O)N2CCC[C@H]2C(=O)N[C@@H](CO)C(N)=O)no1 |  | 22.7 | 
C[C@@H](NC(=O)[C@@H](N)Cc1ccc(O)cc1)C(=O)N[C@@H](Cc1ccccc1)c1nnc(C(=O)N[C@@H](Cc2ccc(O)cc2)C(=O)N2CCC[C@H]2C(=O)N[C@@H](CO)C(N)=O)[nH]1 | > 1000 |  | IC50 (Mu-type opioid receptor [2]): 490 nM
CSCC[C@H](NC(=O)[C@H](CC(C)C)NC(=O)c1nnc([C@H](Cc2ccccc2)NC(=O)[C@H](Cc2ccccc2)NC(=O)[C@H](CCC(N)=O)NC(=O)[C@H](CCC(N)=O)NC(=O)[C@@H]2CCCN2C(=O)[C@H](CCCCN)NC(=O)[C@@H]2CCCN2C(=O)[C@@H](N)CCCNC(=N)N)[nH]1)C(N)=O (H-RPKPQQF[X7]LM-NH2) | > 1000 |  | 
C[C@@H](NC(=O)[C@@H](N)Cc1ccc(O)cc1)C(=O)N[C@@H](Cc1ccccc1)c1nnc(N[C@@H](Cc2ccc(O)cc2)C(=O)N2CCC[C@H]2C(=O)N[C@@H](CO)C(N)=O)o1 |  | 22 | 
C[C@@H](NC(=O)[C@@H](N)Cc1ccc(O)cc1)C(=O)N[C@@H](Cc1ccccc1)c1nnc(C(=O)N[C@@H](Cc2ccc(O)cc2)C(=O)N2CCC[C@H]2C(=O)N[C@@H](CO)C(N)=O)o1 | > 1000 |  | IC50 (Mu-type opioid receptor [2]): 20 nM
C[C@@H](NC(=O)[C@@H](N)Cc1ccc(O)cc1)C(=O)N[C@@H](Cc1ccccc1)C(=O)NCC(=O)N[C@@H](Cc1ccc(O)cc1)C(=O)N1CCC[C@H]1C(=O)N[C@@H](CO)C(N)=O [DERMORPHIN] | > 1000 |  | IC50 (Mu-type opioid receptor [3]): 6.2 nM
CSCC[C@H](NC(=O)[C@H](CC(C)C)NC(=O)Cc1nnc([C@H](Cc2ccccc2)NC(=O)[C@H](Cc2ccccc2)NC(=O)[C@H](CCC(N)=O)NC(=O)[C@H](CCC(N)=O)NC(=O)[C@@H]2CCCN2C(=O)[C@H](CCCCN)NC(=O)[C@@H]2CCCN2C(=O)[C@@H](N)CCCNC(=N)N)[nH]1)C(N)=O (H-RPKPQQF[X9]LM-NH2) | > 1000 |  | 
CSCC[C@H](NC(=O)[C@H](CC(C)C)NC(=O)c1noc([C@H](Cc2ccccc2)NC(=O)[C@H](Cc2ccccc2)NC(=O)[C@H](CCC(N)=O)NC(=O)[C@H](CCC(N)=O)NC(=O)[C@@H]2CCCN2C(=O)[C@H](CCCCN)NC(=O)[C@@H]2CCCN2C(=O)[C@@H](N)CCCN=C(N)N)n1)C(N)=O (H-RPKPQQF[X4]LM-NH2) | > 1000 |  | 
CSCC[C@H](NC(=O)[C@H](CC(C)C)NC(=O)Cc1noc([C@H](Cc2ccccc2)NC(=O)[C@H](Cc2ccccc2)NC(=O)[C@H](CCC(N)=O)NC(=O)[C@H](CCC(N)=O)NC(=O)[C@@H]2CCCN2C(=O)[C@H](CCCCN)NC(=O)[C@@H]2CCCN2C(=O)[C@@H](N)CCCN=C(N)N)n1)C(N)=O (stereo in doubt; form 2) | 307 |  | 
C[C@@H](NC(=O)[C@@H](N)Cc1ccc(O)cc1)C(=O)N[C@@H](Cc1ccccc1)c1n[nH]c(CN[C@@H](Cc2ccc(O)cc2)C(=O)N2CCC[C@H]2C(=O)N[C@@H](CO)C(N)=O)n1 |  | 20.2 | 
C[C@@H](NC(=O)[C@@H](N)Cc1ccc(O)cc1)C(=O)N[C@@H](Cc1ccccc1)c1n[nH]c(CC(=O)N[C@@H](Cc2ccc(O)cc2)C(=O)N2CCC[C@H]2C(=O)N[C@@H](CO)C(N)=O)n1 | > 1000 |  | IC50 (Mu-type opioid receptor [2]): 21 nM
C[C@@H](NC(=O)[C@@H](N)Cc1ccc(O)cc1)C(=O)N[C@@H](Cc1ccccc1)c1nc(C(=O)N[C@@H](Cc2ccc(O)cc2)C(=O)N2CCC[C@H]2C(=O)N[C@@H](CO)C(N)=O)no1 | > 1000 |  | IC50 (Mu-type opioid receptor [2]): 17 nM
CCOC(=O)Cc1n[nH]c([C@H](Cc2ccccc2)NC(=O)OC(C)(C)C)n1 |  | 22.1 | 
C[C@@H](NC(=O)[C@@H](N)Cc1ccc(O)cc1)C(=O)N[C@@H](Cc1ccccc1)c1nc(CC(=O)N[C@@H](Cc2ccc(O)cc2)C(=O)N2CCC[C@H]2C(=O)N[C@@H](CO)C(N)=O)no1 | > 1000 |  | IC50 (Mu-type opioid receptor [2]): 12 nM
CC(C)(C)OC(=O)N[C@@H](Cc1ccccc1)c1nc(CCO)no1 |  | 30.9 | 
C[C@@H](NC(=O)[C@@H](N)Cc1ccc(O)cc1)C(=O)N[C@@H](Cc1ccccc1)c1n[nH]c(N[C@@H](Cc2ccc(O)cc2)C(=O)N2CCC[C@H]2C(=O)N[C@@H](CO)C(N)=O)n1 |  | 20.6 | 
C[C@@H](NC(=O)[C@@H](N)Cc1ccc(O)cc1)C(=O)N[C@@H](Cc1ccccc1)c1nnc(CN[C@@H](Cc2ccc(O)cc2)C(=O)N2CCC[C@H]2C(=O)N[C@@H](CO)C(N)=O)o1 |  | 34 | 
C[C@@H](NC(=O)[C@@H](N)Cc1ccc(O)cc1)C(=O)N[C@@H](Cc1ccccc1)c1nnc(CC(=O)N[C@@H](Cc2ccc(O)cc2)C(=O)N2CCC[C@H]2C(=O)N[C@@H](CO)C(N)=O)o1 | > 1000 |  | IC50 (Mu-type opioid receptor [2]): 31 nM
